Reference: ChEMBL document CHEMBL1123468, “Synthesis and antiviral activity of (E)-5-(2-bromovinyl)uracil and (E)-5-(2-bromovinyl)uridine” (1986)
Converted amounts (≈) assume the structure as drawn.

Test system: M21
Assay: The compound was tested for its antiviral activity against HSV-1 (KOS) virus in M-21 (GM137) cell line,
Assay type: functional
Conditions: Homo sapiens
Method in brief: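 Virus-induced cytopathogenicity in cell culture, scored microscopically. The value is the minimum concentration that cuts viral cytopathogenicity by 50%. Normal cell morphology was also checked microscopically at up to 400 μg/mL.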

In the case of `O=c1[nH]c(=O)n([C@H]2C[C@H](O)[C@@H](CO)O2)cc1/C=C/Br` [BRIVUDINE], the MIC50 is reported as 0.02 µg/mL (≈ 0.06 µM).
